Experimental data taken from ChEMBL document CHEMBL4145483, “Quinoxaline derivatives as new inhibitors of coxsackievirus B5” (Eur J Med Chem, 2018).
Values after ≈ are worked out from the molar mass of the structure shown. Active and inactive are the calls of the source. The rule behind the calls is not given here.

Columns and labels:
[1] = system: Human immunodeficiency virus 1; assay: Antiviral activity against HIV1 3B infected in human MT4 cells assessed as inhibition of viral replication by MTT assay; assay type: functional, organism-based; settings: Human immunodeficiency virus 1, 3B
How it was run: (§1)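 MT-4 cells in exponential growth are acutely infected with HIV-1 at m.o.i. 0.01 and exposed to serial compound dilutions. Viability is read by MTT after 3–4 days at 37 °C. EC50 is the concentration giving 50% protection from virus-induced cytopathogenicity, and CC50 is taken from mock-infected MT-4 cells. Both are fitted by linear regression, and the selectivity index is CC50/EC50.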

[2] = Cytotoxicity against human MT4 cells assessed as reduction in cell viability after 48 to 96 hrs by MTT assay; assay type: cell-based
How it was run: (§2)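 Cells are grown in medium with serum: MT-4 at 4×10^5 cells/ml in RPMI-1640 with 10% FBS; MDBK at 6×10^5 in MEM-E with 10% horse serum; BHK at 1×10^6 in MEM-E with 10% FBS; Vero-76 at 4×10^5 in D-MEM with 10% FBS. Serial dilutions are added at 37 °C, 5% CO2, and viability is read by MTT after 48–96 h. CC50 comes from linear regression. For MDBK, selectivity index is CC50/BVDV EC50.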

[3] = system: Human poliovirus 1 strain Sabin; assay: Antiviral activity against Poliovirus 1 Sabin ATCC VR 1562 infected in African green monkey Vero 76 cells after 2 days by plaque reduction assay; assay type: functional, organism-based; settings: Enterovirus C, ATCC VR 1562, Vero 76, 48 h
[4] = system: Bovine viral diarrhea virus 1; assay: Antiviral activity against BVDV NADL ATCC VR-534 infected in MDBK cells assessed as protection against virus-induced cytopathic effect after 3 to 4 days by MTT assay; assay type: functional, organism-based, Bovine viral diarrhea virus 1-NADL; settings: Bovine viral diarrhea virus isolates and strains, ATCC VR-534, MDBK
How it was run: (§3)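 Cytopathic-effect protection assay. MDBK (BVDV) or BHK (Reo-1) cells are infected in the presence of serial compound dilutions. After 3 or 4 days at 37 °C, viability is read by MTT. EC50 is the concentration giving 50% protection from virus-induced cytopathogenicity, derived by linear regression.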

Coxsackievirus B5 [5] = assay: Antiviral activity against Coxsackievirus B5 Ohio-1 ATCC VR 29 infected in African green monkey Vero 76 cells assessed as reduction in viral titre at 1 uM treated simultaneously with viral infection by plaque assay; assay type: functional, organism-based
How it was run: (§4)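 Time of addition. Confluent Vero-76 monolayers are infected with CV-B5 at m.o.i. 0.3. Compound at 1 μM is given at −2 to 0 h then removed, at 0 h then removed or kept, or at 2, 4, 6, 8 or 12 h post infection. After 3 days, monolayers are collected and titred by plaque assay, in two independent experiments each done in duplicate.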

[6] = system: Mammalian orthoreovirus 1; assay: Antiviral activity against Reovirus 1 3651 ATCC VR-214 infected in golden hamster BHK21 cells assessed as protection against virus-induced cytopathic effect after 3 to 4 days by MTT assay; assay type: functional, organism-based; settings: Mammalian orthoreovirus 1, 3651 ATCC VR-214, BHK-21; how it was run: as §3
Coxsackievirus B5 [7] = assay: Antiviral activity against Coxsackievirus B5 Ohio-1 ATCC VR 29 infected in African green monkey Vero 76 cells assessed as reduction in viral infectivity at 4 to 20 uM after 1 hr by plaque assay; assay type: functional, organism-based
How it was run: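 Virucidal test. A CV-B5 suspension (5×10^5 PFU/ml) is incubated with 4 or 20 μM compound, or without, for 1 h at 37 °C. Residual infectivity is then measured by plaque assay on Vero-76 cells.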

[8] = Cytotoxicity against African green monkey Vero 76 cells assessed as reduction in cell viability after 48 to 96 hrs by MTT assay; assay type: cell-based; settings: chlorocebus sabaeus; how it was run: as §2
[9] = Cytotoxicity against golden hamster BHK21 cells assessed as reduction in cell viability after 48 to 96 hrs by MTT assay; assay type: cell-based, Mesocricetus auratus, BHK-21; how it was run: as §2
Human alphaherpesvirus 1 = assay: Antiviral activity against HSV1 KOS ATCC VR 1493 infected in African green monkey Vero 76 cells after 3 days by plaque reduction assay; assay type: functional, organism-based; settings: Human alphaherpesvirus 1, KOS ATCC VR1493, Vero 76, 72 h
How it was run: (§5)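 Plaque reduction in Vero-76 monolayers, with cytotoxicity measured in parallel on the same plate. EC50 is the concentration reducing plaque number by 50%, derived by linear regression. CC50 is the concentration reducing viability of mock-infected Vero-76 cells by 50%, by MTT. Selectivity index is CC50/EC50.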

Coxsackievirus B5 [10] = assay: Antiviral activity against Coxsackievirus B5 Ohio-1 ATCC VR 29 infected in African green monkey Vero 76 cells assessed as reduction in viral titre incubated for 60 mins at 4 degC measured after 24 hrs by plaque assay; assay type: functional, organism-based
How it was run: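 Adsorption assay. Vero-76 cells are infected with CV-B5 (m.o.i. 0.1) with or without compound for 60 min at 4 °C. Unbound virus is removed, cells are washed twice with PBS and overlaid with MEM containing 1% methylcellulose. Plaques are counted after 24 h at 37 °C.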

Vaccinia virus = assay: Antiviral activity against Vaccinia virus Lister ATCC VR 1549 infected in African green monkey Vero 76 cells after 3 days by plaque reduction assay; assay type: functional, organism-based; settings: Orthopoxvirus vaccinia, ATCC VR 1549, Vero 76, 72 h
Coxsackievirus B5 [11] = assay: Antiviral activity against Coxsackievirus B5 Ohio-1 ATCC VR 29 infected in African green monkey Vero 76 cells assessed as reduction in viral titre at 1 uM preincubated for 2 hrs followed by viral infection and subsequent compound washout at 2 hrs post infection by plaque assay; assay type: functional, organism-based; how it was run: as §4
Coxsackievirus B5 [12] = assay: Antiviral activity against Coxsackievirus B5 Ohio-1 ATCC VR 29 infected in African green monkey Vero 76 cells assessed as reduction in viral yield after 72 hrs by plaque reduction assay; assay type: functional, organism-based
[13] = Cytotoxicity against MDBK cells assessed as reduction in cell viability after 48 to 96 hrs by MTT assay; assay type: cell-based, Bos taurus; settings: cattle; how it was run: as §2
[14] = system: Vesicular stomatitis Indiana virus; assay: Antiviral activity against Vesicular stomatitis virus Indiana ATCC VR 1540 infected in African green monkey Vero 76 cells after 3 days by plaque reduction assay; assay type: functional, organism-based; settings: ATCC VR 1540, Vero 76, 72 h
[15] = Selectivity index, ratio of CC50 for African green monkey Vero 76 cells to EC50 for Coxsackievirus B5 Ohio-1 ATCC VR-29; assay type: toxicity; settings: read-out: Ratio CC50/EC50; how it was run: as §5
[16] = system: Human immunodeficiency virus 1; assay: Antiviral activity against HIV1 3B infected in human MT4 cells assessed as protection against virus-induced cytopathic effect after 3 to 4 days by MTT assay; assay type: functional, organism-based; settings: Human immunodeficiency virus 1, 3B; how it was run: as §1
Yellow fever virus = assay: Antiviral activity against Yellow fever virus 17D infected in golden hamster BHK21 cells assessed as protection against virus-induced cytopathic effect after 3 to 4 days by MTT assay; assay type: functional, organism-based; settings: BHK-21
Coxsackievirus B5 [17] = assay: Antiviral activity against Coxsackievirus B5 Ohio-1 ATCC VR 29 infected in African green monkey Vero 76 cells assessed as reduction in viral replication at 1 uM measured up to 2 hrs post infection by plaque assay; assay type: functional, organism-based; how it was run: as §4
Human orthopneumovirus = assay: Antiviral activity against Human respiratory syncytial virus A2 ATCC VR 1540 infected in African green monkey Vero 76 cells after 5 days by plaque reduction assay; assay type: functional, organism-based; settings: ATCC VR 1540, Vero 76, 120 h; how it was run: as §5
Coxsackievirus B5 [18] = assay: Antiviral activity against Coxsackievirus B5 Ohio-1 ATCC VR 29 infected in African green monkey Vero 76 cells after 3 days by plaque reduction assay; assay type: functional, organism-based; settings: Enterovirus B, Ohio-1 ATCC VR 29, Vero 76, 72 h; how it was run: as §5
Coxsackievirus B5 [19] = assay: Antiviral activity against Coxsackievirus B5 Ohio-1 ATCC VR 29 infected in African green monkey Vero 76 cells assessed as reduction in viral titre at 1 uM treated simultaneously with viral infection and subsequent compound washout after 2 hrs by plaque assay; assay type: functional, organism-based; how it was run: as §4
Coxsackievirus B5 [20] = assay: Antiviral activity against Coxsackievirus B5 Ohio-1 ATCC VR 29 infected in African green monkey Vero 76 cells assessed as reduction in viral replication at 1 uM measured at 4 to 12 hrs post infection by plaque assay; assay type: functional, organism-based; how it was run: as §4
[21] = Selectivity index, ratio of CC50 for human MT4 cells to EC50 for HIV1 3B; assay type: toxicity; settings: read-out: Ratio CC50/EC50; how it was run: as §1
[22] = Selectivity index, ratio of CC50 for MDBK cells to EC50 for BVDV NADL ATCC VR-534; assay type: toxicity; settings: cattle, read-out: Ratio CC50/EC50; how it was run: as §2

Structure (SMILES) | CC50 [2] | EC50 [3] | EC50 [4] | EC50 [6] | CC50 [8] | CC50 [9] | EC50 (Human alphaherpesvirus 1) | EC50 (Vaccinia virus) | CC50 [13] | EC50 [14] | selectivity ratio [15] | EC50 [16] | EC50 (Yellow fever virus) | EC50 (Human orthopneumovirus) | EC50 (Coxsackievirus B5 [18]) | other results
C=CCCCOc1cnc2cc(C)c(C)cc2n1 |  |  |  |  |  |  |  |  |  |  |  |  |  |  |  | IC50 [1]: 0.22 µg/mL (≈ 0.908 µM)
CCOC(=O)c1ccc(SCc2ccc3nc(OC)c(OC)nc3c2)cc1 | > 100 µM | > 100 µM | > 100 µM | > 100 µM | > 100 µM | > 100 µM | > 100 µM | > 100 µM | > 100 µM | > 100 µM | > 1110 | > 100 µM | > 100 µM | > 100 µM | 0.09 µM | Activity (Coxsackievirus B5 [5]): Active; Activity (Coxsackievirus B5 [7]): inactive; Activity (Coxsackievirus B5 [10]): inactive; Activity (Coxsackievirus B5 [11]): inactive; Activity (Coxsackievirus B5 [12]): Dose-dependent effect; Activity (Coxsackievirus B5 [17]): Active; Activity (Coxsackievirus B5 [19]): inactive; Activity (Coxsackievirus B5 [20]): inactive
COc1nc2ccc(CSc3ccc(Cl)c(Cl)c3)cc2nc1OC | 48 µM | > 75 µM | > 100 µM | > 80 µM | 75 µM | 80 µM | > 75 µM | > 75 µM | > 100 µM | > 75 µM |  | > 48 µM | > 80 µM | > 75 µM | > 75 µM | 
CCOC(=O)CC[C@H](NC(=O)c1ccccc1SCc1ccc2nc(OC)c(OC)nc2c1)C(=O)OCC | 60 µM | > 100 µM | > 100 µM | > 100 µM | > 100 µM | > 100 µM | > 100 µM | > 100 µM | > 100 µM | > 100 µM |  | > 60 µM | > 100 µM | > 100 µM | > 100 µM | 
C[C@@]1(O)[C@H](O)[C@@H](CO)O[C@H]1n1cnc2c(=O)[nH]c(N)nc21 [2'-B-METHYL-GUANOSINE] |  |  | 1.1 µM | 1.9 µM |  | > 100 µM |  |  | > 100 µM |  |  |  | 1.9 µM |  |  | 
COc1nc2ccc(CSc3ccc(C(=O)O)cn3)cc2nc1OC | > 100 µM | > 90 µM | > 100 µM | > 100 µM | 90 µM | > 100 µM | > 90 µM | > 90 µM | > 100 µM | > 90 µM | 23 | > 100 µM | > 100 µM | > 90 µM | 3.8 µM | 
CCOC(=O)c1ccc(SCc2ccc3nc(OC)c(OC)nc3c2)nc1 | > 100 µM | > 100 µM | > 100 µM | > 100 µM | > 100 µM | > 100 µM | > 100 µM | > 100 µM | > 100 µM | > 100 µM | > 333 | > 100 µM | > 100 µM | > 100 µM | 0.3 µM | 
COc1nc2ccc(CSc3ccccn3)cc2nc1OC | 28 µM | > 100 µM | > 100 µM | > 100 µM | > 100 µM | > 100 µM | > 100 µM | > 100 µM | > 100 µM | > 100 µM |  | > 28 µM | > 100 µM | > 100 µM | > 100 µM | 
COc1nc2ccc(CSc3ccc4ccccc4c3)cc2nc1OC | > 100 µM | > 100 µM | > 100 µM | > 100 µM | > 100 µM | > 100 µM | > 100 µM | > 100 µM | > 100 µM | > 100 µM |  | 36 µM | > 100 µM | > 100 µM | > 100 µM | selectivity ratio [21]: 2.7
COc1nc2ccc(CSc3ccc(C(=O)O)cc3)cc2nc1OC | 68 µM | > 65 µM | > 100 µM | > 65 µM | 65 µM | 65 µM | > 65 µM | > 65 µM | > 100 µM | > 65 µM | 1080 | > 68 µM | > 65 µM | > 65 µM | 0.06 µM | 
CCOC(=O)CC[C@H](NC(=O)c1ccc(SCc2ccc3nc(OC)c(OC)nc3c2)nc1)C(=O)OCC | 19 µM | > 100 µM | 10 µM | > 85 µM | > 100 µM | 85 µM | > 100 µM | > 100 µM | > 100 µM | > 100 µM | > 1.7 | > 19 µM | > 85 µM | > 100 µM | 56 µM | selectivity ratio [22]: > 10
Cc1cc(CCCOc2c(C)cc(-c3noc(C(F)(F)F)n3)cc2C)on1 [PLECONARIL] |  |  |  |  | > 100 µM |  |  |  |  |  |  |  |  |  | 0.005 µM | 
